Data taken from article PMC7598728 (Biochemistry, 2020).

What was measured:
Vero cells = assay: Compound cytotoxicity; type: cell-based; conditions: 25 μM, no virus, 3 days, triplicate, values <1 = cytotoxic
Summary of the method: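 Vero cells seeded at 1 × 10^4 cells/well were exposed the next day, with no virus, to the DMSO-dissolved test compound. Handling matched the infected viability assay, including the 1 h 37 °C compound pre-incubation step. Viability was read by CellTiter-Fluor after 3 days.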

[1] = tested on: Zika strain MR766 (ZIKV-induced cell killing of Vero cells); assay: Cell viability assay in the presence of virus; type: cell-based, Zika virus; conditions: tested at 25 μM; values over 1 signify inhibition of ZIKV-induced cell killing
Summary of the method: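 Vero cells (DMEM, 10% heat-inactivated FBS, 37 °C, 5% CO2) were seeded at 1 × 10^4 cells/well. The next day they were infected with ZIKV that had been pretreated 1 h at 37 °C with the DMSO-dissolved test compound or controls. After 3 days, viability was read by CellTiter-Fluor fluorescence and normalized to infected cells. Run in triplicate.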

[2] = tested on: Zika strain MR766 (infectivity in Vero cells); assay: TCID50 end point dilution infectivity assay; type: cell-based, Zika virus; conditions: tested at 25 μM; activity cutoff <0.6
Summary of the method: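 End-point dilution: Vero cells were seeded at 2 × 10^4 cells/well. The next day, medium was replaced with serial dilutions of ZIKV, untreated or pretreated 1 h at 37 °C with the test compound or controls. After 6 days at 37 °C, cells were fixed in 3.7% formaldehyde and stained with crystal violet. Wells were scored for CPE, and TCID50 was calculated by the Reed and Muench method.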

[3] = tested on: Zika-induced caspase 3/7 activity in Vero cells; assay: Caspase activity assay; type: cell-based, Zika virus; conditions: tested at 25 μM; relative to virus alone or virus with DMSO
Summary of the method: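 ZIKV MR766 was pre-incubated with the DMSO-dissolved test compound or controls for 1 h at 37 °C, then added to Vero cells seeded at 1 × 10^4 cells/well the previous day (medium removed). Cells were incubated 3 days, viability read first (CellTiter-Fluor), then caspase 3/7 luminescence (Caspase-Glo 3/7). Run in triplicate.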

`C#C[C@@]1(O)[C@H](O)[C@@H](CO)O[C@H]1n1ccc2c(N)ncnc21` [NITD008] was tested, and the compound cytotoxicity (Vero cells) was “some cytotoxicity”, the “cell viability (normalized to ZIKV-infected cells)” value [1] was > 1.0 and the TCID50 infectivity [2] was < 0.6. For the same molecule, the caspase activity [3] was “suppressed caspase activity”.

In the case of `C[C@H](NC(=O)C(=O)Nc1ccccc1C(C)(C)C)C(=O)N[C@@H](CC(=O)O)C(=O)COc1c(F)c(F)cc(F)c1F` [emricasan], the caspase activity [3] is reported as “suppressed caspase activity”.
